Experiments:
[1] = molecular target: T1, N-acylethanolamine-hydrolyzing acid amidase (Homo sapiens) (UniProt Q02083); test: Irreversible inhibition of activated human NAAA assessed as ratio of Kinact/Ki using fluorogenic PAMCA and N-4-methylcoumarin as substrate
T1 sequence (whole entry): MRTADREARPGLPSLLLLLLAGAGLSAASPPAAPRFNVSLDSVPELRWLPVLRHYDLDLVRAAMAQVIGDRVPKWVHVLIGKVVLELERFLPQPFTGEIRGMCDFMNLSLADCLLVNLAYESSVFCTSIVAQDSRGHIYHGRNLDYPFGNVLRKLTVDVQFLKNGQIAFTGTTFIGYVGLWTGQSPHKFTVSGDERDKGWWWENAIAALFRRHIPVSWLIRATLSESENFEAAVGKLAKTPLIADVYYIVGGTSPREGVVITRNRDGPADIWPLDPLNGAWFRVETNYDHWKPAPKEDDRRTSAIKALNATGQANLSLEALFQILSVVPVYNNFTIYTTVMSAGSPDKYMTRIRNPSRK

[2] = molecular target: T2, N-acylethanolamine-hydrolyzing acid amidase (Homo sapiens, UniProt Q02083); test: Inhibition of activated human NAAA using fluorogenic PAMCA and N-4-methylcoumarin as substrate incubated for 90 mins by fluorescence based assay
T2 sequence (Q02083 whole entry): T1 sequence (whole entry)
Method in brief: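 Purified activated hNAAA (final 0.25 µg/mL) in 100 mM citrate-phosphate pH 4.5, 3 mM DTT, 0.1% Triton X-100, 0.05% BSA, 150 mM NaCl; compound in DMSO preincubated 90 min at room temperature. PAMCA added (final 5 µM), reaction at 37 °C for 90 min, fluorescence ex 360/em 460 nm read every 10 min. RFU converted to AMC via AMC standard curve. IC50 from eight concentrations, triplicate.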

[3] = molecular target: T3, Fatty-acid amide hydrolase 1 (Homo sapiens) (UniProt O00519); test: Inhibition of recombinant human FAAH expressed in Escherichia coli at 1 uM using fluorogenic AAMCA as substrate by fluorimetric assay relative to control
T3 sequence (whole entry): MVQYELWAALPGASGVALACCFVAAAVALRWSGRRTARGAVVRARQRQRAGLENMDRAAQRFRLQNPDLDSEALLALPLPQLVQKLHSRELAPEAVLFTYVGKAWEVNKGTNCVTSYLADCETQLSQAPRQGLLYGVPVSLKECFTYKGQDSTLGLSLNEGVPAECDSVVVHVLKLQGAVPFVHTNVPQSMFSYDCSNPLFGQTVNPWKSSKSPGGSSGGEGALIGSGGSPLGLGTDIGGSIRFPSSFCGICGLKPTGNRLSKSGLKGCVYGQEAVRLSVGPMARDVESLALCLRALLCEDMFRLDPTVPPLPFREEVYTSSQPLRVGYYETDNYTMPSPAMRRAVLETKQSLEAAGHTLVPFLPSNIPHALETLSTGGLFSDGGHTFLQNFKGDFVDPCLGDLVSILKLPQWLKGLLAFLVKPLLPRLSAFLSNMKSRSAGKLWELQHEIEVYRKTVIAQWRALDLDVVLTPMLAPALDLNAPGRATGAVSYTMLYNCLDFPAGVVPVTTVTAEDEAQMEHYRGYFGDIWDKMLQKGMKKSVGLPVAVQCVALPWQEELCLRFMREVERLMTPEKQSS
Method in brief: (§1)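 Human recombinant FAAH expressed in E. coli and purified; fluorometric assay with arachidonoyl 7-amino-4-methylcoumarin amide (AAMCA) as substrate; IC50 by curve fitting, or percent inhibition at 1 µM.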

[4] = Half life in human plasma by HPLC analysis
[5] = molecular target: T4, Monoglyceride lipase (Homo sapiens) (UniProt Q99685); test: Inhibition of recombinant human hexaHis-tagged MGL expressed in Escherichia coli BL21 (DE3) at 1 uM using fluorogenic AHMMCE as substrate preincubated for 1 hr followed by substrate addition by fluorimetric assay relative to control
T4 sequence (whole entry): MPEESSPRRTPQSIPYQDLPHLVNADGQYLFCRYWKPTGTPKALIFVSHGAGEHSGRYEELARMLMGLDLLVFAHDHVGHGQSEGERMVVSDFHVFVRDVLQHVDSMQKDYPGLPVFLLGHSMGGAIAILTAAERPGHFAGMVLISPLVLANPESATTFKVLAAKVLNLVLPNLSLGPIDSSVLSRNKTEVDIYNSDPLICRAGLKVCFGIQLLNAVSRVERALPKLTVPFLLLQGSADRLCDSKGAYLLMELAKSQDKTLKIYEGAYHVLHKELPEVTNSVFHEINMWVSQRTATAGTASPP
Method in brief: (§2)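 Human recombinant MGL expressed in E. coli and purified; fluorometric assay using arachidonoyl 7-hydroxy-6-methoxy-4-methylcoumarin ester (AHMMCE) as substrate; IC50 by curve fitting, or percent inhibition at 1 µM.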

[6] = molecular target: T5, Fatty-acid amide hydrolase 1 (Homo sapiens, UniProt O00519); test: Inhibition of recombinant human FAAH expressed in Escherichia coli using fluorogenic AAMCA as substrate by fluorimetric assay; method in brief: as §1
T5 sequence (O00519 whole entry): T3 sequence (whole entry)

Homo sapiens [7] = species on record: Homo sapiens; test: Selectivity index, ratio of IC50 for human hexaHis-tagged MGL expressed in Escherichia coli BL21 (DE3) using fluorogenic AHMMCE as substrate preincubated for 1 hr followed by substrate addition by fluorimetric assay to IC50 human NAAA using fluorogenic PAMCA and N-4-methylcoumarin as substrate incubated for 90 mins by fluorescence based assay
Homo sapiens [8] = species on record: Homo sapiens; test: Selectivity index, ratio of IC50 for human Cathepsin K using […] as substrate preincubated with enzyme for 90 mins followed by substrate addition by fluorimetry analysis to IC50 human NAAA using fluorogenic PAMCA and N-4-methylcoumarin as substrate incubated for 90 mins by fluorescence based assay
Homo sapiens [9] = species on record: Homo sapiens; test: Selectivity index, ratio of IC50 for full length human ABHD6 using AHMMCE as substrate preincubated for 1 hr followed by substrate addition by fluorimetric assay to IC50 human NAAA using fluorogenic PAMCA and N-4-methylcoumarin as substrate incubated for 90 mins by fluorescence based assay
Homo sapiens [10] = species on record: Homo sapiens; test: Selectivity index, ratio of IC50 for recombinant human FAAH expressed in Escherichia coli using fluorogenic AAMCA as substrate by fluorimetric assay to IC50 human NAAA using fluorogenic PAMCA and N-4-methylcoumarin as substrate incubated for 90 mins by fluorescence based assay
Monoglyceride lipase = molecular target: T6, Monoglyceride lipase (Homo sapiens, UniProt Q99685); test: Inhibition of recombinant human hexaHis-tagged MGL expressed in Escherichia coli BL21 (DE3) using fluorogenic AHMMCE as substrate preincubated for 1 hr followed by substrate addition by fluorimetric assay; method in brief: as §2
T6 sequence (Q99685 whole entry): T4 sequence (whole entry)

[11] = molecular target: T2, N-acylethanolamine-hydrolyzing acid amidase; test: Inhibition of NAAA (unknown origin)
[12] = Half life in human liver microsomes at 1 uM in presence of NADPH by LC-MS/MS
[13] = Half life in artificial gastric fluid by HPLC analysis; format: physicochemical
Method in brief: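 Compound at 200 μM incubated in artificial gastric juice; reaction quenched with acetonitrile and samples analysed by HPLC to estimate half-life (min).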

[14] = Half life in rat liver microsomes at 1 uM in presence of NADPH by LC-MS/MS; settings: microsomes
[15] = Half life in rat plasma by HPLC analysis

COc1ccc(-c2ccc(COC3CN(C#N)C3)cc2)cc1 showed a Ratio [1] of 3.25 ×10⁶ /M/s and an IC50 [2] of 0.94 nM.

Work on N#CN1CC(OCc2ccc(-c3ccc(F)cc3)cc2)C1 yielded a Ratio [1] of 2.09 ×10⁶ /M/s and an IC50 [2] of 0.68 nM.

In the case of COc1ccccc1-c1cc(Oc2ccccc2)ccc1COC1CN(C#N)C1, the IC50 [2] is reported as 23.7 nM.

In the case of N#Cc1ccccc1-c1cc(Oc2ccccc2)ccc1COC1CN(C#N)C1, the IC50 [2] is reported as 6.6 nM.

N#CN1CC(OCc2ccc(Oc3ccccc3)cc2Br)C1 showed an IC50 [2] of 1.03 nM.

In the case of N#CN1CC(Oc2ccc(-c3ccccc3)cc2)C1, the IC50 [2] is reported as 29 nM.

For N#CN1CC(COCc2ccc(-c3ccccc3)cc2)C1, the Ratio [1] was 3.04 ×10⁶ /M/s and the IC50 [2] was 3.4 nM.

For COc1cccc(-c2ccc(C(=O)NC3(C)CN(C#N)C3)cc2)c1, the inhibition [3] was 23%, the IC50 [2] was 1.58 nM and the half-life [4] was 902 min. It also gave an inhibition [5] of 11%.

Molecule COc1cccc(-c2ccc(S(=O)(=O)NC3(C)CN(C#N)C3)cc2)c1 has an IC50 [6] of 17.8 nM, a Ratio IC50 (Homo sapiens [7]) greater than 100 and an IC50 [2] of 3.2 nM. For the same molecule, the half-life [4] was 221 min, the Ratio IC50 (Homo sapiens [8]) was greater than 100 and the inhibition [5] was 19%. For the same molecule, the Ratio IC50 (Homo sapiens [9]) was greater than 100.

In the case of COc1cccc(-c2ccc(COC3(C)CN(C#N)C3)cc2)c1, the Ratio IC50 (Homo sapiens [10]) is reported as 0.2, the IC50 (Monoglyceride lipase) is reported as 1060 nM and the IC50 [6] is reported as 0.36 nM. It also gave a Ratio IC50 (Homo sapiens [7]) of 500, an IC50 [2] of 1.8 nM and a Ratio IC50 (Homo sapiens [8]) of 50.

C[C@H]1[C@H](NC(=O)OCCCCC2CCCCC2)C(=O)N1c1cccc(S(C)(=O)=O)c1 showed an IC50 [11] of 6 nM.

Molecule COc1cccc(-c2ccc(COC3CN(C#N)C3)cc2)c1 has a Ratio [1] of 3.05 ×10⁶ /M/s, a half-life at 1 µM ([12]; microsomes) of 11.2 min and a half-life [13] of 450 min. It also gave an IC50 [2] of 0.89 nM, a half-life at 1 µM [14] of 10 min and a half-life [4] of 204 min. The half-life [15] was 189 min.

With Cc1ccc(-c2ccc(COC3CN(C#N)C3)cc2)cc1 the Ratio [1] was 2.24 ×10⁶ /M/s and the IC50 [2] was 0.46 nM.

Molecule COc1ccc(-c2ccc(COC3(c4cccnc4)CN(C#N)C3)c(F)c2)cc1F has an IC50 [6] of 2 nM and an IC50 [2] of 4.6 nM.

N#CN1CC[C@@H](OCc2ccc(-c3ccccc3)cc2)C1 showed an IC50 [2] of 26.4 nM.

COc1cccc(-c2ccc(C(=O)N3CCC34CN(C#N)C4)cc2)c1 gave an inhibition [3] of 6%, a Ratio IC50 (Homo sapiens [10]) greater than 100 and a Ratio IC50 (Homo sapiens [7]) greater than 100. The IC50 [2] was 6.5 nM, the half-life [4] was 458 min and the Ratio IC50 (Homo sapiens [8]) was greater than 100. It also gave an inhibition [5] of 4% and a Ratio IC50 (Homo sapiens [9]) greater than 100.

N#Cc1ccc(-c2cc(Oc3ccccc3)ccc2COC2CN(C#N)C2)cc1 gave an IC50 [2] of 2.5 nM.

In the case of COc1cccc(-c2ccc(COC3CN(C#N)C3)c(F)c2)c1, the half-life [13] is reported as 271 min and the IC50 [2] is reported as 0.47 nM.

CN(Cc1ccc(-c2ccccc2)cc1)C1CN(C#N)C1 showed a half-life at 1 µM ([12]; liver microsomes) of 11.3 min and an IC50 [2] of 20.8 nM.

Molecule N#CN1CC(OCc2ccc(-c3cccnc3)cc2)C1 has an IC50 [2] of 12 nM.

Molecule COc1cccc(-c2ccc(COC3CN(C#N)C3)c(C(F)(F)F)c2)c1 has a Ratio [1] of 1.4 ×10⁶ /M/s and an IC50 [2] of 0.85 nM.

— ChEMBL document CHEMBL4609990, “Design and synthesis of cyanamides as potent and selective N-acylethanolamine acid amidase inhibitors” (Bioorg Med Chem, 2020)
